We go through 15 compounds from ChEMBL document CHEMBL4732054, “Extension of furopyrimidine nucleosides with 5-alkynyl substituent: Synthesis, high fluorescence, and antiviral effect in the absence of free ribose hydroxyl groups” (Eur J Med Chem, 2021).

Series [1] concerns Human alphaherpesvirus 3. The series can be described thus: Antiviral activity against thymidine kinase positive Varicella zoster virus OKA infected in human HEL cells assessed as reduction in virus-induced cytopathogenic effect measured after 3 days coulter counter method. The format is functional, organism-based. The settings on record: Human alphaherpesvirus 3, OKA, 72 h. In general terms: Cytopathic effects are the visible damage that an infection or toxin causes in cultured cells.

Series [2] has as its system Human alphaherpesvirus 3. The series can be described thus: Antiviral activity against thymidine kinase deficient Varicella zoster virus 07-1 infected in human HEL cells assessed as reduction in virus-induced cytopathogenic effect measured after 3 days coulter counter method. It counts as functional, organism-based. The settings on record: Human alphaherpesvirus 3, 07-1, HEL, 72 h.

Series [3] is described as follows: Cytotoxicity against human HEL cells assessed as concentration required to cause visible alteration in cell morphology incubated for 3 days by coulter counter method. The settings on record: time 3 day. It counts as cell-based. The procedure, abridged:
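MCC scored by microscopy in confluent HEL cell cultures as the lowest compound concentration that causes a visible change in cell morphology.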

The test system of a further series is HEL. The series can be described thus: Cytotoxicity against human HEL cells assessed as reduction in cell growth incubated for 3 days by coulter counter method. It counts as cell-based. The settings on record: 72 h, time 3 day. The procedure, abridged:
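HEL cells were seeded at 5 × 10^3 cells/well and allowed to grow for 24 h. Medium containing varying compound concentrations was then added, and cells were incubated 3 days at 37 °C. Cell number was counted with a Coulter counter.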

The nature of series [4]: Selectivity index, ratio of CC50 for human HEL cells to EC50 for thymidine kinase positive Varicella zoster virus OKA infected in human HEL cells. The format is toxicity, cell-based. The settings on record: read-out: Ratio CC50/EC50. The procedure, abridged: (§1)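 VZV plaque reduction in confluent HEL cells: 20 PFU input, 1–2 h adsorption, then unbound virus removed and cells given varying compound concentrations in duplicate. EC50 is the concentration halving plaque number. […] SI = CC50/EC50.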

Series [5] is described as follows: Selectivity ratio of EC50 for thymidine kinase deficient Varicella zoster virus 07-1 infected in human HEL cells to EC50 for thymidine kinase positive Varicella zoster virus OKA infected in human HEL cells. It counts as functional.
Series [6] is described as follows: Selectivity index, ratio of CC50 for human HEL cells to EC50 for thymidine kinase deficient Varicella zoster virus 07-1 infected in human HEL cells. The settings on record: read-out: Ratio CC50/EC50. The format is toxicity, cell-based. In short, it runs like this: as §1

Each structure is given as a SMILES string.

As a reminder, the EC50 is the midpoint of the concentration-response curve. The CC50 is the concentration at which the toxic effect on the cells reaches its halfway point. As to `CCCCCc1ccc(-c2oc3nc(=O)n([C@H]4C[C@H](OC(C)=O)[C@@H](COC(C)=O)O4)cc3c2C#CCCO)cc1`, the half-maximal effective concentration (EC50) in the series with Human alphaherpesvirus 3 [1] is 4.02 µM; with Human alphaherpesvirus 3 [2] it was 13 µM. In addition, the MCC at 72 h in series [3] is 100 µM. The CC50 in the series on HEL was 2.66 µM. Besides, in series [4], the selectivity ratio is not above 1.

In the case of `CCCCCc1ccc(C#Cc2c(-c3ccc(C)cc3)oc3nc(=O)n([C@H]4C[C@H](OC(C)=O)[C@@H](COC(C)=O)O4)cc23)cc1`, the EC50 with Human alphaherpesvirus 3 [1] and with Human alphaherpesvirus 3 [2] was more than 4 µM each time. The MCC at 72 h in series [3] was 20 µM.

As for `CC(=O)OCC#Cc1c(-c2ccc(C)cc2)oc2nc(=O)n([C@H]3C[C@H](OC(C)=O)[C@@H](COC(C)=O)O3)cc12`, the EC50 in the series on Human alphaherpesvirus 3 [1] was more than 100 µM; in the series with Human alphaherpesvirus 3 [2], 100 µM. Moreover, in series [3], the MCC at 72 h was more than 100 µM.

In the case of `CCCCCc1ccc(-c2oc3nc(=O)n([C@H]4C[C@H](OC(C)=O)[C@@H](COC(C)=O)O4)cc3c2C#Cc2ccc(C)cc2)cc1`, the EC50 in the series with Human alphaherpesvirus 3 [1] is 7.61 µM; with Human alphaherpesvirus 3 [2] it was more than 20 µM. In series [3], the MCC at 72 h stood at 100 µM.

`CC(=O)OC[C@H]1O[C@@H](n2cc3c(C#CCO)c(-c4ccc(C)cc4)oc3nc2=O)C[C@@H]1OC(C)=O`: the EC50 in the series with Human alphaherpesvirus 3 [1] was 66.9 µM; in the series with Human alphaherpesvirus 3 [2] it was more than 100 µM. The MCC at 72 h in series [3] was more than 100 µM.

As for `CC(=O)OC[C@H]1O[C@@H](n2cc3c(C#CC4(O)c5ccccc5-c5ccccc54)c(-c4ccc(C)cc4)oc3nc2=O)C[C@@H]1OC(C)=O`, the EC50 in the series with Human alphaherpesvirus 3 [1] came to 1.3 µM; in the series with Human alphaherpesvirus 3 [2], 7.61 µM. Further, the MCC at 72 h in series [3] came to 100 µM. Besides, the CC50 in the series on HEL is 2.36 µM. Besides, in series [4], the selectivity ratio is not above 1.

As to `CC(=O)OC[C@H]1O[C@@H](n2cc3c(C#CCCO)c(-c4ccc(C)cc4)oc3nc2=O)C[C@@H]1OC(C)=O`, the EC50 in the series on Human alphaherpesvirus 3 [1] was 76.5 µM; with Human alphaherpesvirus 3 [2], more than 100 µM. The MCC at 72 h in series [3] is more than 100 µM.

Regarding `COCC#Cc1c(-c2ccc(C)cc2)oc2nc(=O)n([C@H]3C[C@H](OC(C)=O)[C@@H](COC(C)=O)O3)cc12`, the EC50 with Human alphaherpesvirus 3 [1] was 20 µM; with Human alphaherpesvirus 3 [2] it was 44.7 µM. Moreover, the MCC at 72 h in series [3] was more than 100 µM.

For the compound `CC(=O)OC[C@H]1O[C@@H](n2cc3c(C#Cc4ccc(C)cc4)c(-c4ccc(C)cc4)oc3nc2=O)C[C@@H]1OC(C)=O`, the figures for the EC50 with Human alphaherpesvirus 3 [1] and in the series on Human alphaherpesvirus 3 [2] were 6.84 µM and 10.9 µM, respectively. Further, in series [3], the MCC at 72 h worked out at 60 µM. In addition, in the series with HEL, the cytotoxic concentration (CC50) was determined as 8.77 µM. The selectivity ratio in series [4] was not above 1.

For the compound `CC(=O)OC[C@H]1O[C@@H](n2cc3c(C#CCCCCn4c5ccccc5c5ccccc54)c(-c4ccc(C)cc4)oc3nc2=O)C[C@@H]1OC(C)=O`, the EC50 in the series with Human alphaherpesvirus 3 [1] was determined as 7.23 µM; with Human alphaherpesvirus 3 [2] it was 13.2 µM. In series [3], the MCC at 72 h amounted to 100 µM. Further, the CC50 in the series with HEL is 6.22 µM. Besides, in series [4], the selectivity ratio was not above 1.

For the compound `CCCCCc1ccc(C#Cc2c(-c3ccc(CCCCC)cc3)oc3nc(=O)n([C@H]4C[C@H](OC(C)=O)[C@@H](COC(C)=O)O4)cc23)cc1`, the figures for the concentration giving a half-maximal response (EC50) in the series with Human alphaherpesvirus 3 [1] and with Human alphaherpesvirus 3 [2] were 1.5 µM and 8.94 µM, respectively. Further, in series [3], the MCC at 72 h was 100 µM. In addition, in the series on HEL, the CC50 was more than 100 µM. Further, the values for the selectivity ratio in series [4] and in series [6] were 67 and 11, respectively. Also, in series [5], the “Ratio EC50” value was found to be 6.

Take `CCCCCc1ccc(-c2oc3nc(=O)n([C@H]4C[C@H](OC(C)=O)[C@@H](COC(C)=O)O4)cc3c2C#CCO)cc1`: the concentration for a half-maximal effect (EC50) with Human alphaherpesvirus 3 [1] stood at 7.56 µM; in the series on Human alphaherpesvirus 3 [2], 13 µM. Besides, the MCC at 72 h in series [3] worked out at 100 µM. The 50% cytotoxic concentration (CC50) with HEL turned out to be 3.8 µM. The selectivity ratio in series [4] was not above 1.

For `CC(=O)OC[C@H]1O[C@@H](n2cc3c(C#CCCN4C(=O)c5ccccc5C4=O)c(-c4ccc(C)cc4)oc3nc2=O)C[C@@H]1OC(C)=O`, the EC50 in the series with Human alphaherpesvirus 3 [1] worked out at 31 µM; with Human alphaherpesvirus 3 [2], 38.1 µM. The MCC at 72 h in series [3] was determined as 100 µM.

For `Nc1nc2c(ncn2COCCO)c(=O)[nH]1` [ACYCLOVIR], the MCC at 72 h in series [3] is more than 440 µM. Moreover, the CC50 in the series on HEL was more than 300 µM.

For `O=c1[nH]c(=O)n([C@H]2C[C@H](O)[C@@H](CO)O2)cc1/C=C/Br` [BRIVUDINE], the EC50 in the series on Human alphaherpesvirus 3 [2] was 12 µM. In series [3], the MCC at 72 h was more than 300 µM. Moreover, the CC50 with HEL was more than 300 µM.
